Assay results as given in ChEMBL document CHEMBL2163316, “Discovery of (S)-6-(3-cyclopentyl-2-(4-(trifluoromethyl)-1H-imidazol-1-yl)propanamido)nicotinic acid as a hepatoselective glucokinase activator clinical candidate for treating type 2 diabetes mellitus” (J Med Chem, 2012).
In brackets after ≈: the same amount, converted by molar mass.

What was measured:
Canis familiaris [1] = experiment: fAUC (0 to 24 hrs) in dog at 1 mg/kg, iv; type: ADME, organism-based, Canis lupus familiaris; design: dose 1 mg/kg, route intravenous; settings: in vivo
[2] = Thermodynamic solubility of the compound at pH 6.5; type: physicochemical; settings: buffer, read-out: Therm_solubility
[3] = Oral bioavailability in monkey at 3 mg/kg; type: ADME, organism-based, Macaca mulatta; settings: rhesus monkey, in vivo
Method in brief: (§1)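 Pharmacokinetic parameters are the geometric mean of n = 2 animals per group unless otherwise noted.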

[4] = Ratio of free drug uptake in liver to plasma of dog at 50 mg/kg, po administered for 4 days measured 4 hrs post last dosing; type: ADME, organism-based, Canis lupus familiaris; design: dose 50 mg/kg, route oral
Method in brief: (§2)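 Oral repeat dosing: rats for 28 days, dogs for 4 days. Plasma, liver, pancreas and brain were sampled at 4 h postdose on the last day. Ratios use free drug concentrations, converted with unbound fractions from equilibrium dialysis (plasma at 50 μM, tissues at 1 μM). BLQ = below limit of quantification.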

Rhesus monkey [5] = experiment: fCmax in monkey at 0.5 mg/kg, iv; type: ADME, organism-based, Macaca mulatta; design: dose 0.5 mg/kg, route intravenous; settings: in vivo
Rattus norvegicus [6] = experiment: fAUC (0 to 24 hrs) in rat at 5 mg/kg, po; type: ADME, organism-based; design: dose 5 mg/kg, route oral; settings: in vivo
Rhesus monkey [7] = experiment: fCmax in monkey at 3 mg/kg, po; type: ADME, organism-based, Macaca mulatta; design: dose 3 mg/kg, route oral; settings: in vivo
[8] = Drug excretion in rat bile; type: ADME, tissue-based; settings: read-out: Drug excretion
Rattus norvegicus [9] = experiment: fAUC (0 to 24 hrs) in rat at 1 mg/kg, iv; type: ADME, organism-based; design: dose 1 mg/kg, route intravenous; settings: in vivo
[10] = Oral bioavailability in dog at 5 mg/kg; type: ADME, organism-based, Canis lupus familiaris; settings: in vivo
[11] = Fraction absorbed in portal vein cannulated rat at 5 mg/kg, po; settings: in vivo, read-out: Fabs
[12] = Volume of distribution at steady state in monkey at 0.5 mg/kg, iv; type: ADME, organism-based, Macaca mulatta; design: dose 0.5 mg/kg, route intravenous; settings: rhesus monkey, in vivo, read-out: Vdss; method in brief: as §1
[13] = Volume of distribution at steady state in rat at 1 mg/kg, iv; type: ADME, organism-based; design: dose 1 mg/kg, route intravenous; settings: in vivo, read-out: Vdss; method in brief: as §1
[14] = Ratio of free drug uptake in brain to plasma of Wistar rat at 100 mg/kg, po administered for 28 days measured 4 hrs post last dosing; type: ADME, organism-based; design: dose 100 mg/kg, route oral; settings: BLD = below limit of detection; method in brief: as §2
[15] = Renal excretion in rat; type: ADME, organism-based, Kidney; settings: urine, read-out: Drug excretion
[16] = Ratio of free drug uptake in pancreas to plasma of dog at 50 mg/kg, po administered for 4 days measured 4 hrs post last dosing; type: ADME, organism-based, Canis lupus familiaris; design: dose 50 mg/kg, route oral; method in brief: as §2
Rhesus monkey [17] = experiment: fAUC (0 to 24 hrs) in monkey at 3 mg/kg, po; type: ADME, organism-based, Macaca mulatta; design: dose 3 mg/kg, route oral; settings: in vivo
[18] = Oral bioavailability in rat at 5 mg/kg; type: ADME, organism-based; settings: in vivo; method in brief: as §1
Rattus norvegicus [19] = experiment: fCmax in rat at 1 mg/kg, iv; type: ADME, organism-based; design: dose 1 mg/kg, route intravenous; settings: in vivo
Canis familiaris [20] = experiment: fAUC (0 to 24 hrs) in dog at 5 mg/kg, po; type: ADME, organism-based, Canis lupus familiaris; design: dose 5 mg/kg, route oral; settings: in vivo
[21] = Kinetic solubility of the compound; type: physicochemical; settings: read-out: Kinetic_solubility
[22] = Ratio of free drug uptake in brain to plasma of dog at 50 mg/kg, po administered for 4 days measured 4 hrs post last dosing; type: ADME, organism-based, Canis lupus familiaris; design: dose 50 mg/kg, route oral; settings: read-out: BPR; method in brief: as §2
[23] = Ratio of free drug uptake in pancreas to plasma of Wistar rat at 100 mg/kg, po administered for 28 days measured 4 hrs post last dosing; type: ADME, organism-based; design: dose 100 mg/kg, route oral; method in brief: as §2
Rattus norvegicus [24] = experiment: fCmax in rat at 5 mg/kg, po; type: ADME, organism-based; design: dose 5 mg/kg, route oral; settings: in vivo
Rhesus monkey [25] = experiment: fAUC (0 to 24 hrs) in monkey at 0.5 mg/kg, iv; type: ADME, organism-based, Macaca mulatta; design: dose 0.5 mg/kg, route intravenous; settings: in vivo
[26] = Ratio of free drug uptake in liver to plasma of Wistar rat at 100 mg/kg, po administered for 28 days measured 4 hrs post last dosing; type: ADME, organism-based; design: dose 100 mg/kg, route oral; method in brief: as §2
Canis familiaris [27] = experiment: fCmax in dog at 1 mg/kg, iv; type: ADME, organism-based, Canis lupus familiaris; design: dose 1 mg/kg, route intravenous; settings: in vivo
[28] = Volume of distribution at steady state in dog at 1 mg/kg, iv; type: ADME, organism-based, Canis lupus familiaris; design: dose 1 mg/kg, route intravenous; settings: in vivo, read-out: Vdss; method in brief: as §1
Canis familiaris [29] = experiment: fCmax in dog at 5 mg/kg, po; type: ADME, organism-based, Canis lupus familiaris; design: dose 5 mg/kg, route oral; settings: in vivo

## O=C(O)c1ccc(NC(=O)[C@H](CC2CCCC2)n2cnc(C(F)(F)F)c2)nc1 [PF-04991532]
Canis familiaris [1]
  fAUC: 79.1 ng·h/mL
[2]
  solubility thermodynamic: 4200 µg/mL (≈ 10.6 mM)
[3]
  bioavailability: 35%
[4]
  Kp uu at 4 h: 14.5
Rhesus monkey [5]
  fCmax: 219 ng/mL
Rattus norvegicus [6]
  fAUC: 30.3 ng·h/mL
Rhesus monkey [7]
  fCmax: 13.6 ng/mL
[8]
  dose excreted: 62%
Rattus norvegicus [9]
  fAUC: 34.7 ng·h/mL
[10]
  bioavailability: 18%
[11]
  Fa: 53%
[12]
  Vd: 0.7 L/kg
[13]
  Vd: 2 L/kg
[14]
  BPR: BLD
[15]
  dose excreted: 11%
[16]
  Kp uu at 4 h: 0.25
Rhesus monkey [17]
  fAUC: 94.7 ng·h/mL
[18]
  bioavailability: 18%
Rattus norvegicus [19]
  fCmax: 176 ng/mL
Canis familiaris [20]
  fAUC: 72.6 ng·h/mL
[21]
  solubility kinetic: 524 µM (≈ 208 µg/mL)
[22]
  Kp uu at 4 h: 0.009
[23]
  Kp uu at 4 h: 0.14
Rattus norvegicus [24]
  fCmax: 5.4 ng/mL
Rhesus monkey [25]
  fAUC: 46.2 ng·h/mL
[26]
  Kp uu at 4 h: 10.5
Canis familiaris [27]
  fCmax: 479 ng/mL
[28]
  Vd: 1.6 L/kg
Canis familiaris [29]
  fCmax: 23.3 ng/mL
